# Source: PubChem BioAssay (The Scripps Research Institute Molecular Screening Center)
# Hits are enriched below; roughly 3.1% of the tested compounds scored in any of these assays.
# OX1R antag-1: human HCRTR1 antagonism. CHO/OX1R cells, Fluo-8 calcium fluorescence, orexin A. inhibition, % at 5 µM. hit rate 0.43% among 330,000;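 active means inhibition above its plate's threshold, mean inhibition of all tested compounds on the plate plus 3 SD, cut at about 37% in these data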;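 further: 0% = orexin A challenge wells and 100% = SB-334867-A antagonist wells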
# CHO parental Ca: counter-screen: ATP calcium response change in parental CHO cells. parental CHO-K1, ATP-induced calcium, Fluo-8 fluorescence. inhibition, % at 5.6 µM. hit rate 0.63% among 330,000;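 active means inhibition above that plate's mean sample inhibition plus 3 SD, cut at about 26% in these data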;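 further: 0% = ATP-challenged DMSO wells and 100% = DMSO wells without ATP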
#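 Assay system: parental CHO cells; Read-out basis: percent inhibition of ATP-evoked calcium rise, normalized to controls; Benchmarks: ATP and no-ATP DMSO wells; Compound dosing: single nominal dose of 5.6 µM per compound; Signal: Fluo-8 calcium dye fluorescence; Also added: ATP as calcium-mobilizing challenge; Repeats: singlicate.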
# GPR7 antagonist: human neuropeptides B/W receptor 1 antagonism; P48145; GPR7-expressing cells, fluorescence antagonist assay; inhibition, % at 4.4 µM; hit rate 1.1% among 290,000; in the data active means inhibition above about 16%, passing the limit was not always enough;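 further: cells stimulated with the agonist NPW; 0% = agonist with vehicle and 100% = vehicle without agonist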
# Target sequence (P48145 whole entry, looked up): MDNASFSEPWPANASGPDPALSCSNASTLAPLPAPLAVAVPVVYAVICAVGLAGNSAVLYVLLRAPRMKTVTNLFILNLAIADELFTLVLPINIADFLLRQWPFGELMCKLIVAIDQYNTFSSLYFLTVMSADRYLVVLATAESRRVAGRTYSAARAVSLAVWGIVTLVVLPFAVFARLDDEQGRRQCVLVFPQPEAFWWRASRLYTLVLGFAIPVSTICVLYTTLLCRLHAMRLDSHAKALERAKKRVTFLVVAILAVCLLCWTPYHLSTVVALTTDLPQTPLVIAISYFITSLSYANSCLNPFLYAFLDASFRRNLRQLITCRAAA
# GalR3 antagonist: antagonists of human GalR3 | HEK293 GalR3-CNG cAMP membrane potential fluorescence; galR3 body fused to GalR1 C-terminus | inhibition, % at 3 µM | hit rate 0.44% among 360,000 | AID 651719;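 active means inhibition above the screen-wide average plus 3 SD, cut at about 13% in these data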;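 further: forskolin and galanin both at EC90 stimulate the cells; cAMP rise reported by CNG channel membrane potential dye signal; 0% = forskolin plus galanin with DMSO and 100% = forskolin alone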
# Target sequence (O60755 1-299 limits assumed): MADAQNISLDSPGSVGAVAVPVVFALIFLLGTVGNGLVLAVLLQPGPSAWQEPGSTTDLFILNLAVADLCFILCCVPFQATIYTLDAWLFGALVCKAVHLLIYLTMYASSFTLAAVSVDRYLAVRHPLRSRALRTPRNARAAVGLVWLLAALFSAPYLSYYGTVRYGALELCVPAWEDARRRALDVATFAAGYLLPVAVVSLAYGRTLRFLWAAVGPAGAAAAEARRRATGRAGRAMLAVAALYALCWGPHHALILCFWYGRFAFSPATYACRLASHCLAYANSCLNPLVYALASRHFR
# OX1R antag-2: OX1R (human) antagonism; OX1R-expressing cells, FRET antagonist read-out; inhibition, % at 6.6 µM; hit rate 1.8% among 330,000; O43613; in the data active means inhibition mostly above about 38%, no sharp cut-off; inactive means mostly below about 40%;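 further: 0% = agonist challenge alone and 100% = reference antagonist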
# OX1R HTRF confirm: confirmation of human orexin 1 receptor antagonists, HTRF format; hit rate 49% among 1,800; inhibition, % at 6.6 µM; OX1R-expressing cells, HTRF antagonist assay; shares compounds with OX1R antag-2; in the data active means inhibition above about 55%;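 further: CHO cells expressing OX1R stimulated with orexin A at about EC80; 0% = agonist challenge alone and 100% = reference antagonist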
# CHO-K1 HTRF cnt: counter-screen: parental CHO-K1 HTRF response. shares compounds with OX1R antag-2. parental CHO-K1 cells, HTRF counterscreen. hit rate 48% among 1,800. AID 493232. inhibition, % at 6.6 µM; in the data active means inhibition above about 17%;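 further: 0% = agonist challenge with vehicle and 100% = vehicle alone without agonist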
# The depositor's hits bear a star; nt = not tested or not shown; + = active, no number.
SMILES,OX1R antag-1,CHO parental Ca,GPR7 antagonist,GalR3 antagonist,OX1R antag-2,OX1R HTRF confirm,CHO-K1 HTRF cnt
O=C(Nc1csc([N+](=O)[O-])c1)Nc1c(Cl)cccc1Cl,-6.6,-6.5,11.1,-3.7,23.4,nt,nt
CN(c1cccnc1)c1ccc(NC(=O)Cc2c[nH]c3ccccc23)cc1-c1cccnc1F,nt,nt,nt,-6.6,nt,nt,nt
COc1ccc(C(C(=O)NCc2ccccc2)n2c(-c3ccccn3)nc3ccccc32)cc1 (stereo unspecified),nt,nt,nt,-8.9,nt,nt,nt
O=C(CSCCN1C(=O)c2ccccc2C1=O)Nc1ccc2ccccc2c1,-2.8,-21.9,3.0,-8.4,80.6*,50.5,-1.8
O=C1C(=O)N(CCN2CCOCC2)C(c2ccccn2)/C1=C(/O)c1ccccc1 (stereo unspecified),-5.4,-6.6,-15.6,0.6,178.5*,26.4,36.0*
CCCCCN(C(=O)CCC(=O)OC(C)C(=O)NC1CCCCC1)c1c(N)n(CCCC)c(=O)[nH]c1=O (stereo unspecified),-1.1,-8.5,nt,-2.0,11.9,nt,nt
CCOC(=O)c1c(-c2ccccc2)csc1NC(=O)CSc1nc(N)cc(N)n1,0.9,-17.7,7.0,-2.0,29.5,nt,nt
O=Cc1c(Sc2ccccn2)nc2ccccn2c1=O,-11.0,-4.9,-10.9,-0.8,95.5*,37.0,44.6*
COc1ccc(CCN2C(=O)c3cccnc3C2=O)cc1OC,-11.1,-5.8,-4.9,-2.6,81.6*,30.9,20.9*
CC(C)(C)n1[nH]c2c3c(ccc2c1=O)C(=O)c1ccccc1C3=O,-31.3,-10.4,-1.9,-2.5,128.6*,45.9,43.4*
CCc1nc2ccc(C(=O)Nc3cccc(C(C)=O)c3)cc2nc1CC,1.5,-19.2,-7.6,-7.4,80.9*,33.2,4.9
O=[N+]([O-])c1cnccc1Nc1ccc(F)cc1,-16.0,5.8,-12.2,-1.2,127.2*,36.5,33.4*
O=C(c1ccc([N+](=O)[O-])cc1[N+](=O)[O-])N1CCc2ccccc21,-11.1,-13.0,-1.4,-7.9,22.6,nt,nt
O=C(O)/C=C/C(=O)Nc1ccc2c(c1)C(=O)c1ccccc1C2=O,-2.9,-4.7,-12.7,-4.4,82.7*,41.0,49.9*
O=C(CCNS(=O)(=O)c1cccc2nsnc12)N1CCc2ccccc21,-20.4,-20.8,-7.7,0.3,94.7*,26.0,21.6*
C=CCNC(=O)CSc1nc2ccccc2c(=O)n1CCc1ccc(OC)c(OC)c1,nt,nt,-11.7,-9.3,nt,nt,nt
Cc1ccc2c(c1)c1nc3ccccc3nc1n2C,10.2,-16.5,-20.4,-10.3,94.2*,90.6*,5.1
Cc1ccccc1NC(=O)CCNS(=O)(=O)c1cccc2nsnc12,-13.7,-2.7,-14.0,-5.6,78.5*,24.5,38.2*
O=C(C1CCC1)N1CCN(Cc2ccccc2)CC1,-7.5,-1.8,-3.7,1.0,9.0,nt,nt
CCC(C(=O)N1CCOCC1)n1nc(C)c2c(C)n(-c3ccccc3)nc2c1=O (stereo unspecified),4.6,-1.5,-15.4,-0.3,0.7,nt,nt
C[C@@H](C(=O)Nc1ccc2ccccc2c1)[C@H]1C[C@]1(C)[C@H](NC(=O)c1cccnc1)c1ccccc1,25.9,-31.5,16.8,-8.1,79.5*,72.4*,-3.8
CC1(C)CC(=O)C=C(/C=C/c2ccccc2)C1,-28.3,-7.0,nt,-1.2,1.7,nt,nt
COc1ccc2[nH]c3c(N4CCc5ccccc5C4)ncnc3c2c1,12.1,15.2,13.0,-3.0,51.7,nt,nt
Cc1ccc(S(=O)(=O)N2[C@@H](c3ccccc3)C(C(=O)O)=CC[C@H]2c2cccc(C)c2)cc1,-6.2,-17.6,nt,-4.3,37.1,nt,nt
COCCNc1cc(N)c([N+](=O)[O-])cc1[N+](=O)[O-],8.9,6.7,-7.4,-6.5,56.5,nt,nt
SMILES,OX1R antag-1,CHO parental Ca,GPR7 antagonist,GalR3 antagonist,OX1R antag-2,OX1R HTRF confirm,CHO-K1 HTRF cnt
CCC(=O)Nc1ccc(C2=Nn3c(nnc3C(C)C)SC2)cc1,2.0,11.8,-14.6,-7.0,-6.8,nt,nt
O=[N+]([O-])c1c(NCCO)cc(N2CCC3(CC2)OCCO3)c2nonc12,4.3,0.0,9.1,-11.2,169.7*,45.8,82.4*
O=C(CCNC(=O)c1ccc([N+](=O)[O-])cc1)N/N=C/c1ccc(F)cc1,-26.9,6.8,-12.9,-6.3,77.6*,23.9,26.8*
O=C(CSc1nc2ccccc2o1)NCC1CCCO1 (stereo unspecified),-14.6,-6.3,nt,2.7,14.5,nt,nt
CC1CN(C(=O)COC(=O)c2ccc(C#N)cc2)CC(C)O1 (stereo unspecified),-9.4,-9.0,-1.8,-7.3,-8.0,nt,nt
Cc1ccc(NC(=O)c2cc(-c3ccco3)on2)cc1C,-10.1,-9.0,0.3,-7.9,14.5,nt,nt
Clc1cccc(Nc2nc(-c3ccncc3)cs2)c1,19.1,6.2,-16.6,-5.3,79.9*,33.0,11.3
Cc1[nH]nc2c1C(c1ccc(F)cc1)N(c1ccccc1)C2=O (stereo unspecified),nt,nt,nt,-4.2,nt,nt,nt
COCCCn1cnc2oc3nc4ccccc4nc3c2c1=O,-3.1,-3.9,1.8,0.4,85.2*,67.5*,106.9*
O=C(O)c1ccc2nc3c(nc2c1)-c1ccccc1C3=O,9.9,-9.0,-5.8,0.0,+,64.5*,83.7*
CC(=O)C1=C(O)C(=O)N(c2ccc(Br)cn2)C1c1cccc([N+](=O)[O-])c1 (stereo unspecified),-15.1,-2.4,6.5,-9.8,14.5,nt,nt
O=C(OCC(=O)N1CCCC1)c1cc(Cl)ccc1[N+](=O)[O-],-3.0,-10.4,-3.9,-9.1,53.7,nt,nt
CCCn1c(N)c(N(CCOC)C(=O)CSc2cc(C)c3cccc(C)c3n2)c(=O)[nH]c1=O,-9.1,-9.4,nt,-3.9,-0.6,nt,nt
COc1ccc(/C(O)=C2/C(=O)C(=O)N(CCN3CCOCC3)C2c2ccccn2)cc1OC (stereo unspecified),-9.7,-9.8,-9.6,-3.2,134.7*,29.0,28.5*
Cc1cc(C=C2C(=O)c3ccccc3C2=O)c(C)n1C,9.7,-8.4,-2.9,-1.9,92.1*,38.2,14.1
Cc1nsc(Nc2ccccc2)c1C#N,-12.5,-7.1,-7.5,-2.2,8.6,nt,nt
COc1ccc(/C=C2\SC(=O)N(CC(=O)Nc3cccc(C)c3)C2=O)cc1O,-0.5,-4.3,7.6,-12.9,4.0,nt,nt
CC1CN(S(=O)(=O)c2cc(C(=O)N(CCc3ccccc3)Cc3ccccc3)ccc2Cl)CC(C)O1 (stereo unspecified),-27.3,-16.0,nt,-1.7,24.3,nt,nt
Cn1ccnc1Sc1cc(NCCCO)c([N+](=O)[O-])c2nonc12,-0.2,8.4,0.8,10.2,83.4*,51.2,78.2*
